# Experiment: Toxicity liver stage against HepG2, at 10uM
# Assay type: cell-based
# Parameters: test concentration 10 uM, cell line HepG2-A16-CD81EGFP
# Conditions: human, HepG2-A16-CD81EGFP cells; read-out: INHIBITION
# Procedure, shortened: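 Uninfected HepG2-A16-CD81EGFP cells, 3 × 10^3 per well, 1536-well, plated on prespotted compound at 10 μM final, parasite-free screening media added to match infected plates; puromycin 10 μM positive, DMSO 0.5% negative; run in parallel with 48 h PbLuc assay at 37 °C, 5% CO2; viability by CellTiter-Glo luminescence, normalized to controls.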
smiles,measurement,value
O=C1NCCCCC1Sc1ccc(F)cc1F (configuration not stated),cytotoxicity at 10 µM,-8.01%
F[C@@H]1CN(CC2CC2)C[C@@H]1OCc1nc2ccccc2o1,cytotoxicity at 10 µM,1.97%
COc1ccc(C(=O)NC[C@H]2COCc3nc4cc(C)ccc4n32)cc1,cytotoxicity at 10 µM,2.52%
COCc1cn(C[C@H]2C[C@@H]3CCN2C[C@@H]3C(=O)N2CCOCC2)nn1,cytotoxicity at 10 µM,4.45%
Cc1cccc(OC2CCN(S(=O)(=O)Cc3cccc(F)c3)CC2)n1,cytotoxicity at 10 µM,-7.79%
COC1(CNS(=O)(=O)c2ccccc2Cl)CCSC1 (configuration not stated),cytotoxicity at 10 µM,-7.48%
Cc1nc(N(C)C)nc(C)c1NC(=O)c1ccco1,cytotoxicity at 10 µM,1.14%
O=C(NCCCO)C1CC(=O)N(c2n[nH]c3cccc(F)c23)C1 (configuration not stated),cytotoxicity at 10 µM,-1.07%
CCS(=O)(=O)N1Cc2nccn2CC(Cn2nc(C)nc2C)C1 (configuration not stated),cytotoxicity at 10 µM,-2.34%
O=C(CCc1ccccc1)N1CCn2cc(Cn3cncn3)nc2C1,cytotoxicity at 10 µM,-0.881%
CC1CCCCN1C(=O)c1ccn(COc2ccc(F)cc2)n1 (configuration not stated),cytotoxicity at 10 µM,4.7%
CC(C)(C)NC(=O)N1CCN(Cc2cccnc2)CC1,cytotoxicity at 10 µM,10.3%
c1ccc2c(N3CCSCC3)cnnc2c1,cytotoxicity at 10 µM,-4.02%
CCN1CCN(C(=O)COCc2nc(-c3ccncc3)no2)CC1,cytotoxicity at 10 µM,-8.72%
CCCC(=O)NCCc1nc2cc(-c3ccc(OC)cc3)ncn2n1,cytotoxicity at 10 µM,5.26%
CCOCC(=O)N1C[C@@H](O)[C@H](N2CCN(c3ccccc3)CC2)C1,cytotoxicity at 10 µM,7.43%
CCc1cc(O)n2nc(C3CCN(C(=O)c4ccccn4)CC3)cc2n1,cytotoxicity at 10 µM,2.29%
Cc1c[nH]nc1C1CN(Cc2cnn(-c3ccccc3C(=O)O)c2)C1,cytotoxicity at 10 µM,3.32%
CO[C@@H]1CC[C@@H](N(C)C(=O)c2cn3cc(C)ccc3n2)[C@H]1O,cytotoxicity at 10 µM,0.91%
COCCN1CCCC(C)(c2cc(O)[nH]n2)C1 (configuration not stated),cytotoxicity at 10 µM,10.8%
Cc1nccc(C2CN(S(=O)(=O)N(C)C)C2)n1,cytotoxicity at 10 µM,-5.44%
CNc1cc(C)nc(C2COCCN2CCc2ccccc2)n1 (configuration not stated),cytotoxicity at 10 µM,2.52%
CNc1ncc(C(=O)N2CCOC(C(=O)NC3CCCC3)C2)cn1 (configuration not stated),cytotoxicity at 10 µM,12.2%
Cc1ccc(N(C)[C@@H]2CC[C@@H]3CN(C(=O)Cc4cccs4)C[C@@H]32)nn1,cytotoxicity at 10 µM,-13.5%
CCCn1cc(C(=O)N2CCCC2(C)c2nc(C)cc(C)n2)cn1 (configuration not stated),cytotoxicity at 10 µM,4.28%
c1cc(N2CCCC2c2cnccn2)ncn1 (configuration not stated),cytotoxicity at 10 µM,-22.4%
O=c1c2sccc2nc2n1CCN(Cc1cccs1)CC2,cytotoxicity at 10 µM,4.27%
Cc1nccn1-c1ccc(NS(=O)(=O)c2cnn(C(C)C)c2)cn1,cytotoxicity at 10 µM,-5.05%
O=C(c1ccncc1)N1CCCN(Cc2nnc(C3CC3)o2)CC1,cytotoxicity at 10 µM,1.91%
CCC1CCCCCN1C(=O)c1coc(S(=O)(=O)N(C)C)c1 (configuration not stated),cytotoxicity at 10 µM,1.66%
Cc1ccc(C2CN(CCCC#N)CCO2)c(C)c1 (configuration not stated),cytotoxicity at 10 µM,-2.16%
CC(C)(C)c1nnc(NCC(=O)N2CCc3sccc3C2)s1,cytotoxicity at 10 µM,5.62%
COCC(O)CN1CCC(NC(=O)c2cscc2C)CC1 (configuration not stated),cytotoxicity at 10 µM,-4.51%
COCCN(C(=O)c1ccc(OC)cc1)c1ccc(C#N)cc1,cytotoxicity at 10 µM,7.81%
Cc1ccc(N2CCCN(C(=O)c3cc(CC(C)C)n[nH]3)CC2)nn1,cytotoxicity at 10 µM,-14.6%
COCCC(=O)NCC(O)c1c(F)cccc1F (configuration not stated),cytotoxicity at 10 µM,-2.38%
Cc1cc(OCC(=O)NCc2ccc(F)cc2)nnc1C,cytotoxicity at 10 µM,-9.27%
O=C(OCc1cccs1)c1cccc(C(=O)N2CCCC2)n1,cytotoxicity at 10 µM,-1.11%
O=C(O)c1csc(S(=O)(=O)N2CCN(Cc3c(F)cccc3Cl)CC2)c1,cytotoxicity at 10 µM,-2.56%
COC(=O)c1oc(CNC(C)(C)CO)cc1C,cytotoxicity at 10 µM,10.5%
Cc1ccc(N(CCC#N)C(=O)CN2CCCC2c2cccs2)cc1 (configuration not stated),cytotoxicity at 10 µM,-3.75%
CCc1ccc(CNC(=O)CCNS(=O)(=O)c2cn(C)c(C)n2)s1,cytotoxicity at 10 µM,6.13%
CNC(=O)CN1CCN(C(=O)Nc2ccc(C)s2)CC1,cytotoxicity at 10 µM,-13.3%
Cc1noc(C)c1CC(=O)N1CCCC(c2noc(C(C)C)n2)C1 (configuration not stated),cytotoxicity at 10 µM,1.48%
CCn1nc(C)c(CNC(=O)NCC(C)(O)c2ccco2)c1C (configuration not stated),cytotoxicity at 10 µM,-10.8%
COC(=O)c1ccc(Cl)c(NS(=O)(=O)c2cn(C)cn2)c1,cytotoxicity at 10 µM,11.9%
Cc1nn(C)c(Cl)c1C1CCCN1CC(=O)N1CCCCC1 (configuration not stated),cytotoxicity at 10 µM,0.347%
Cc1cc(CN2CCN(C(=O)C(C(C)C)n3cncn3)CC2)no1 (configuration not stated),cytotoxicity at 10 µM,-9.88%
CC(C)c1nc(CN2CCN(C(=O)CC3CCCCC3)CC2)no1,cytotoxicity at 10 µM,-0.95%
Cc1csc(NC(=O)c2cccnc2N2CCOCC2)n1,cytotoxicity at 10 µM,-4.75%
CCN(CC)C(=O)CCNC(=O)c1ccccc1N1CCOCC1,cytotoxicity at 10 µM,-0.768%
Cc1cccc(CNCCOc2ccc(S(C)(=O)=O)cc2)c1,cytotoxicity at 10 µM,-0.302%
CS(=O)(=O)NCC1CCCN(C(=O)c2ccc3c(c2)CCCC3)C1 (configuration not stated),cytotoxicity at 10 µM,-3.54%
Cn1c(=O)oc2ccc(NC(=O)N3CCc4ccccc4C3)cc21,cytotoxicity at 10 µM,-5.66%
Cc1ccccc1C1CN(c2cnn(C)c(=O)c2Cl)CCO1 (configuration not stated),cytotoxicity at 10 µM,-19.4%
OC(COc1ccc2c(c1)OCO2)CN1CC(n2cccn2)C1 (configuration not stated),cytotoxicity at 10 µM,-6.17%
Cc1nnc2n1CCN(C(=O)CN1C(=O)CCOc3ccccc31)C2,cytotoxicity at 10 µM,4.48%
CCCN1CCC(C(=O)NCCN(CC)c2ccccc2C)CC1,cytotoxicity at 10 µM,15.7%
Cc1cnn(CCC(=O)Nc2cccnc2N2CCC(CO)CC2)c1,cytotoxicity at 10 µM,-2%
O=C(NC1CCN(c2ncccn2)CC1)c1cccc(-n2ccnc2)c1,cytotoxicity at 10 µM,-1.17%
CC(=O)c1ccc(OCC(=O)NC(C)CCc2ccco2)cc1 (configuration not stated),cytotoxicity at 10 µM,-9.96%
Cc1cc(NC(=O)NCCc2ccsc2)n(C)n1,cytotoxicity at 10 µM,12.3%
CCOCC1c2c(ncn2C)CCN1C(=O)c1ccoc1 (configuration not stated),cytotoxicity at 10 µM,-103%
O=C(c1cocn1)N1CCC[C@]2(C[C@@H](OCC3CC3)CO2)C1,cytotoxicity at 10 µM,-76.4%
O=C(c1ccsc1)N1CC[C@@H](N2CCOCC2)[C@@H]1Cc1ccccc1,cytotoxicity at 10 µM,-71.8%
COc1ccccc1OC1CCN(c2ccncc2)CC1,cytotoxicity at 10 µM,3.33%
COCCN(CCOC)C(=O)c1c[nH]nc1-c1cccc(F)c1,cytotoxicity at 10 µM,-0.25%
CCCN1CCC(N2CCN(c3cc(C)nc(C)c3)CC2)CC1,cytotoxicity at 10 µM,-11.2%
CCc1cc(N2C[C@H](C3CC3)[C@@H](N)C2)nc(N2CCCC2)n1,cytotoxicity at 10 µM,0.334%
CS(=O)(=O)CCN1C[C@H](NC(=O)c2cnc(O)cn2)[C@@H](C2CC2)C1,cytotoxicity at 10 µM,9.24%
CC(C)CN(Cc1cnn(C)c1)C(=O)C1COc2ccccc2C1 (configuration not stated),cytotoxicity at 10 µM,0.956%
COc1ccc(OCC2CCCN(c3nc(CO)cs3)C2)cc1 (configuration not stated),cytotoxicity at 10 µM,-0.715%
CS(=O)(=O)N1CCC[C@H]1c1ncnn1-c1ccc2c(c1)OCO2,cytotoxicity at 10 µM,-12.8%
CSc1cccc(CN2CCC(CCC(=O)NCCN(C)C)CC2)c1,cytotoxicity at 10 µM,-11.9%
CC1(Cc2ccccn2)NCCc2[nH]cnc21 (configuration not stated),cytotoxicity at 10 µM,-5.18%
CC(C)(O)c1cn(C2CCN(C(=O)CCC(F)(F)F)CC2)nn1,cytotoxicity at 10 µM,1.93%
CN(Cc1ccon1)c1nc(-c2ccccn2)nc2c1CCNCC2,cytotoxicity at 10 µM,-2.45%
Cc1nonc1C1CCCN1CCC(=O)N1CCc2ccccc2C1 (configuration not stated),cytotoxicity at 10 µM,-11.2%
COC(=O)C(C)(C)NC(=O)c1cc(COc2ccccc2OC)[nH]n1,cytotoxicity at 10 µM,-4.83%
COCCC1CCN(CC(C)n2cnc3ccccc32)CC1 (configuration not stated),cytotoxicity at 10 µM,6.67%
CCN1CCN(C[C@H]2CC[C@@H](Cc3ccc4c(c3)OCO4)O2)CC1,cytotoxicity at 10 µM,-5.97%
N#Cc1c(N)nc2c(c1C1CCOC1)CCc1cc(O)ccc1-2 (configuration not stated),cytotoxicity at 10 µM,23.4%
Cn1c(C(=O)N2CCc3[nH]cnc3C2C(=O)O)ccc1-c1ccccc1 (configuration not stated),cytotoxicity at 10 µM,-0.392%
CCN(CC)C(=O)[C@@H]1C[C@H](N)CN1C(=O)c1cc2c([nH]c1=O)CCC2,cytotoxicity at 10 µM,-1.94%
Cc1cc(CN(C)CCC(O)c2ccccc2)nn1C (configuration not stated),cytotoxicity at 10 µM,-17.3%
O=C(NCCc1ccncc1)c1ccc(S(=O)(=O)NC2CCC2)cc1,cytotoxicity at 10 µM,-7.54%
O=C(c1c[nH]nc1-c1cccc(F)c1)N1CCNC(c2ccccc2)C1 (configuration not stated),cytotoxicity at 10 µM,-3.68%
COc1ccc(C(=O)C2CCCN(Cc3ccncc3)C2)c(OC)c1 (configuration not stated),cytotoxicity at 10 µM,-15.7%
CCCc1nc(C(C)(C)NC(=O)C2CC(=O)N(CCOC)C2)no1 (configuration not stated),cytotoxicity at 10 µM,-8.12%
CN(Cc1nccn1C)C1CCN(CCc2ccccn2)CC1,cytotoxicity at 10 µM,-8.78%
COc1ccnc(N2CCN(C(=O)COCC(F)(F)F)CC2)n1,cytotoxicity at 10 µM,-9.36%
Cc1nc(C)n(CC2CCCCN2CC(=O)Nc2c(C)n[nH]c2C)n1 (configuration not stated),cytotoxicity at 10 µM,-12.7%
CC(C(=O)NCc1ccnc(N2CCOCC2)c1)n1cccn1 (configuration not stated),cytotoxicity at 10 µM,-6.28%
CC1CN(CCOc2cccc(C#N)c2)CCN1Cc1nccn1C (configuration not stated),cytotoxicity at 10 µM,-2.81%
Cc1nc2n(n1)CC(NCCC(=O)Nc1cc(C)on1)CC2 (configuration not stated),cytotoxicity at 10 µM,-10.5%
CN(C)c1ncccc1CNS(=O)(=O)c1ccc(C(N)=O)cc1,cytotoxicity at 10 µM,-4.08%
CC(C)(C)c1n[nH]c(C2CN(Cc3nnc(C4CC4)o3)CCO2)n1 (configuration not stated),cytotoxicity at 10 µM,-6.55%
Cc1cc(C)n(CC2CCCCN2C(=O)c2ccsc2)n1 (configuration not stated),cytotoxicity at 10 µM,-10.3%
Cc1cnn(CC(C)NCc2csc(-c3ncccn3)n2)c1 (configuration not stated),cytotoxicity at 10 µM,-6.94%
CCCN(CC1COc2ccccc2O1)C(=O)CCn1cncn1 (configuration not stated),cytotoxicity at 10 µM,-0.627%
CCc1noc(C(C)N2CCN(Cc3nnc(C4CC4)o3)CC2)n1 (configuration not stated),cytotoxicity at 10 µM,-4.79%
CC(C)c1nc(C(=O)N2CCCC(n3cncn3)C2)c[nH]1 (configuration not stated),cytotoxicity at 10 µM,-2.48%
CCOCC(=O)N1CCC2(CC1)COCCN2CCN(C)C,cytotoxicity at 10 µM,-0.464%
Cc1nc(-c2cncnc2C2CCCNC2)no1 (configuration not stated),cytotoxicity at 10 µM,6.88%
Cc1ccc2c(c1)C(NC(=O)N(C)C)CC21CCN(C(C)C)CC1 (configuration not stated),cytotoxicity at 10 µM,-0.493%
O=C(c1ccncc1F)N1CCc2ncnc(C3CC3)c2CC1,cytotoxicity at 10 µM,-78.4%
O=C(Nc1ccccc1)C1CN(Cc2ccsc2)CC12CCOCC2 (configuration not stated),cytotoxicity at 10 µM,6.58%
Cc1ccc(CN2CCn3cc(CN(C)Cc4ccco4)nc3C2)o1,cytotoxicity at 10 µM,-1.09%
O=C(NCC1CC1)C1CCC2(CCN(C(=O)c3ccccn3)CC2)O1 (configuration not stated),cytotoxicity at 10 µM,9.74%
Cc1nnn2c1COC(CNCc1nccs1)C2 (configuration not stated),cytotoxicity at 10 µM,1.71%
CN(C)C(=O)COC[C@]12COC[C@H]1CN(Cc1ccco1)C2,cytotoxicity at 10 µM,-0.522%
CN(C)C(=O)N1CCOCC2(CCN(c3ccccn3)C2)C1 (configuration not stated),cytotoxicity at 10 µM,1.6%
